In ChEMBL document CHEMBL1142368, “The discovery of adamantyl-derived, inhaled, long acting beta(2)-adrenoreceptor agonists” (Bioorg Med Chem Lett, 2008):

Tests used:
[1] = Distribution coefficient, log D of the compound; assay type: physicochemical; conditions: octanol/water
[2] = Metabolic stability in human liver microsomes; assay type: ADME, Microsome; conditions: read-out: Stability
[3] = Volume of distribution in iv dosed rat; assay type: ADME, organism-based; conditions: in vivo
Procedure, shortened: (§1)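 Rats were given the compound intravenously, and volume of distribution, clearance and half life were determined from that dosing.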

[4] = Clearance in iv dosed rat; assay type: ADME, organism-based; conditions: in vivo; procedure, shortened: as §1
[5] = Half life in iv dosed rat; assay type: ADME, organism-based; conditions: in vivo; procedure, shortened: as §1
[6] = Oral bioavailability in rat; assay type: ADME, organism-based; conditions: in vivo
Procedure, shortened: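 Rats received the compound orally and intravenously in a crossover study.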

Homo sapiens = species: Homo sapiens; assay: Selectivity for human recombinant adrenergic beta2 receptor over human recombinant adrenergic beta-1 receptor
Procedure, shortened: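 Cell-based functional agonist assay using recombinant human β2 receptor expressed in CHO cells, compared against human β1 receptor.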

SMILES	logD [1]	half-life [2]	Vd [3]	clearance [4]	half-life [5]	bioavailability [6]	Selectivity ratio (Homo sapiens)
C[C@H](Cc1cccc(CC(=O)NC23CC4CC(CC(C4)C2)C3)c1)NC[C@H](O)c1ccc(O)c(CO)c1	2.1	2 min	14 L/kg	103 mL/min/kg	96 min	< 5%	2210
C[C@H](Cc1cccc(CC(=O)NCC2CCCCC2)c1)NC[C@H](O)c1ccc(O)c(CO)c1	1.5	3 min					6790
C[C@H](Cc1cccc(CC(=O)NC2CCCCCCC2)c1)NC[C@H](O)c1ccc(O)c(CO)c1	1.9	2 min					192
C[C@H](Cc1cccc(CC(=O)NCC2CCCCCC2)c1)NC[C@H](O)c1ccc(O)c(CO)c1	2						1890
C[C@H](Cc1cccc(CC(=O)NCC23CC4CC(CC(C4)C2)C3)c1)NC[C@H](O)c1ccc(O)c(CO)c1	2.5	2 min					547
C[C@H](Cc1cccc(CC(=O)NCc2ccc(Cl)c(Cl)c2)c1)NC[C@H](O)c1ccc(O)c(CO)c1		4 min					6340
C[C@H](Cc1cccc(CC(=O)NC2C3CC4CC(C3)CC2C4)c1)NC[C@H](O)c1ccc(O)c(CO)c1 (stereo partly drawn)	2.1	2 min					451
